Experimental data from ChEMBL document CHEMBL1140334, “Synthesis and structure-activity relationships of pyrazine-pyridine biheteroaryls as novel, potent, and selective vascular endothelial growth factor receptor-2 inhibitors” (J Med Chem, 2005).

Experiments:
[1] = target: Casein kinase I; assay: Inhibition of casein kinase 1; type: protein assay
[2] = tested on: MRC5; assay: Concentration required to inhibit proliferation of human MRC5 fibroblast cell growth
[3] = tested on: HUVEC; assay: Concentration required to inhibit proliferation of HUVEC; conditions: Homo sapiens
[4] = Inhibition of cyclin-dependent kinase 1 activity
How it was run: (§1)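 Radiometric kinase assay. Conditions varied slightly per kinase. Stopped with PBS/100 mM EDTA, read by scintillation counting. IC50 by linear regression of % inhibition, mean of at least two determinations.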

[5] = tested on: HASMC; assay: Concentration required to inhibit proliferation of HASMC; conditions: Homo sapiens
[6] = Inhibition of protein kinase A; how it was run: as §1
[7] = tested on: HUVEC; assay: Concentration inhibiting VEGF stimulated (2 ng/well) HUVE cell proliferation; conditions: Homo sapiens
[8] = tested on: HeLa; assay: Concentration required to inhibit proliferation of HeLa cell growth; conditions: Homo sapiens
[9] = Inhibition of protein kinase C gamma; how it was run: as §1
[10] = tested on: A-375; assay: Concentration required to inhibit proliferation of A375 human amelanotic melanoma cell growth
[11] = tested on: HCT-116; assay: Concentration required to inhibit proliferation of human HCT116 colon cancer cell growth
[12] = target: Glycogen synthase kinase-3 (Homo sapiens, UniProt P49840+P49841); assay: Inhibition of glycogen synthase kinase-3; type: protein assay; how it was run: as §1
[13] = target: T1, Vascular endothelial growth factor receptor 2 (Homo sapiens, UniProt P35968); assay: Inhibitory concentration (experimental) against vascular endothelial growth factor receptor 2; how it was run: as §1
[14] = target: T1, Vascular endothelial growth factor receptor 2; assay: Inhibition of vascular endothelial growth factor receptor 2; how it was run: as §1
[15] = target: Casein kinase II (Homo sapiens, UniProt P19784+P67870+P68400); assay: Inhibition of casein kinase 2; type: protein-complex assay; how it was run: as §1
[16] = target: Protein kinase C beta type (Homo sapiens, UniProt P05771); assay: Inhibition of protein kinase C beta activity; how it was run: as §1
[17] = target: CaM kinase II (Homo sapiens, UniProt Q13557+Q13555+Q13554+Q9UQM7); assay: Inhibition of calcium/calmodulin-dependent protein kinase type II; type: protein assay
[18] = tested on: A-375; assay: The antitumor activity shown by the compound against A375 human melanoma xenografts growing in nude mice (75 mg/kg, i.p.) in terms of mean day of survival; type: functional, Mus musculus
How it was run: (§2)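 Female nude mice carried subcutaneous flank implants of 1 mm3 A375 fragments and were pair-matched on day 1 at tumors of 62-126 mg. Dosing was i.p. once daily for 30 days, in 1.5% Pluronic F108 vehicle; the study ended at day 60. Tumor weight was taken as (w2l)/2. Mice were euthanized at 2.0 g, and MDS was derived from calculated time to endpoint.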

[19] = target: Insulin receptor (Homo sapiens, UniProt P06213); assay: Inhibition of insulin Receptor kinase; how it was run: as §1
[20] = tested on: A-375; assay: The antitumor activity shown by the compound against A375 human melanoma xenografts growing in nude mice (10 mg/kg, i.p.) in terms of mean day of survival; type: functional, Mus musculus; how it was run: as §2
[21] = target: Mitogen-activated protein kinase 1 (Homo sapiens, UniProt P28482); assay: Inhibition of mitogen-activated protein kinase; how it was run: as §1
[22] = Inhibition of platelet-derived growth factor receptor; how it was run: as §1
[23] = target: Cyclin-dependent kinase 4/cyclin D1 (Homo sapiens, UniProt P11802); assay: Inhibition of cyclin dependent kinase 4-cyclinD1; type: protein-complex assay; how it was run: as §1

T1 sequence (P35968 whole entry): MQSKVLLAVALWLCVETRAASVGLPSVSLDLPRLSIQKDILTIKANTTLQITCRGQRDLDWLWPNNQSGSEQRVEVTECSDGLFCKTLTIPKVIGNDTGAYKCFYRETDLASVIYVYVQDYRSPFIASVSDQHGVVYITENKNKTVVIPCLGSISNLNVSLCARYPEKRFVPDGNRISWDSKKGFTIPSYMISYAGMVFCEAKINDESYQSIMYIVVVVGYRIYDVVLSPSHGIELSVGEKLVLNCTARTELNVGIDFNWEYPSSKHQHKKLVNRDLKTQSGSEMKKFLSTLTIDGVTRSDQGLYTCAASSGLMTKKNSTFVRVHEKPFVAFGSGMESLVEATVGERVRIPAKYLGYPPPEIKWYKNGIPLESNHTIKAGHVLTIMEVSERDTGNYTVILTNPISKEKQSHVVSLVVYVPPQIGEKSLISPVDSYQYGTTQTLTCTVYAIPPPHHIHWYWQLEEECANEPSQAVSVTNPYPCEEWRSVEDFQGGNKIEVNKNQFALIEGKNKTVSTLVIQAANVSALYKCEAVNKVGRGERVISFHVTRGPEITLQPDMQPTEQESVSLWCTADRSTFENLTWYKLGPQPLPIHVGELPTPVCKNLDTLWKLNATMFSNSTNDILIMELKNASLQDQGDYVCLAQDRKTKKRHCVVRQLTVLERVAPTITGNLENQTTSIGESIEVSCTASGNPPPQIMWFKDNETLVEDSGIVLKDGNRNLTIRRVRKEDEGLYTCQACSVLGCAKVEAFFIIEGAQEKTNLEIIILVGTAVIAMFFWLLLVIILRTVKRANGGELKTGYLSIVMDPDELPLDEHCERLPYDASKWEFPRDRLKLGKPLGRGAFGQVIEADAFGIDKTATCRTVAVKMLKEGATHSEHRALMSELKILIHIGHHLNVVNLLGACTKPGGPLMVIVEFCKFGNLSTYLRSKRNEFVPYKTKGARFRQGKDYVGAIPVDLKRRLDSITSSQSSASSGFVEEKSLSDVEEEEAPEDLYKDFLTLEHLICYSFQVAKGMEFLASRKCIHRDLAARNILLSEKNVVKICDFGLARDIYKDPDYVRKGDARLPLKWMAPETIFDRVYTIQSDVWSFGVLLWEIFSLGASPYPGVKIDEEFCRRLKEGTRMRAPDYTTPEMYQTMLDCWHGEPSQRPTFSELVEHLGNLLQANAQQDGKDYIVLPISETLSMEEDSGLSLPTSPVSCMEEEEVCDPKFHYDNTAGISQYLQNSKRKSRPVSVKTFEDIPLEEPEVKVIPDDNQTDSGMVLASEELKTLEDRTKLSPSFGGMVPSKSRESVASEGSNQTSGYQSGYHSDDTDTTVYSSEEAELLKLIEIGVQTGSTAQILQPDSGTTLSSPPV
Casein kinase II, sequence (P67870 whole entry): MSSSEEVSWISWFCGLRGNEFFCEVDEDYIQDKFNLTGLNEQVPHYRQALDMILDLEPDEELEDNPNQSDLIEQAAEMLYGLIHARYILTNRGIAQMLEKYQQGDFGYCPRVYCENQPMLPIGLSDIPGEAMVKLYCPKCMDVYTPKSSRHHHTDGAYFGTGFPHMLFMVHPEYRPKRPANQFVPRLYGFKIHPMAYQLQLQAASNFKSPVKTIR
Casein kinase II, sequence (P68400 whole entry): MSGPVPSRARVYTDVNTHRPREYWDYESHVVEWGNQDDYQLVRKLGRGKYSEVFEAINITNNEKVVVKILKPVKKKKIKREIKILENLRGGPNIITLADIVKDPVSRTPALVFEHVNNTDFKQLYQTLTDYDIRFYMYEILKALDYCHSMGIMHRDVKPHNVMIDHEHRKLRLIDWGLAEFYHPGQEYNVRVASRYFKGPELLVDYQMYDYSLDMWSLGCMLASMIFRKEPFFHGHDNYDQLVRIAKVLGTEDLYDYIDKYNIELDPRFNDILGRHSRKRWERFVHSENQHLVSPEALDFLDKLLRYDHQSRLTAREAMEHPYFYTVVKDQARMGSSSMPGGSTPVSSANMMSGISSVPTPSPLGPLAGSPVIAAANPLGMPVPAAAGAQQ
Casein kinase II, sequence (P19784 whole entry): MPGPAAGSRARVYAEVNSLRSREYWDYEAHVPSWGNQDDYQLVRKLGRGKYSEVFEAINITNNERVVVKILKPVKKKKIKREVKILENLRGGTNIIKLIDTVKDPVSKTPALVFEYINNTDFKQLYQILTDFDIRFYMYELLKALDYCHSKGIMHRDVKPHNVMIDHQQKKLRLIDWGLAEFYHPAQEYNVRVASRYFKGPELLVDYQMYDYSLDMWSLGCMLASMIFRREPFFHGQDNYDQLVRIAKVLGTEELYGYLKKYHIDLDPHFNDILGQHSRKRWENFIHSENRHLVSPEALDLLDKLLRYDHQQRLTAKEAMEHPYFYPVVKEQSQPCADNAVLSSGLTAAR
Insulin receptor, sequence (P06213 28-758 limits assumed): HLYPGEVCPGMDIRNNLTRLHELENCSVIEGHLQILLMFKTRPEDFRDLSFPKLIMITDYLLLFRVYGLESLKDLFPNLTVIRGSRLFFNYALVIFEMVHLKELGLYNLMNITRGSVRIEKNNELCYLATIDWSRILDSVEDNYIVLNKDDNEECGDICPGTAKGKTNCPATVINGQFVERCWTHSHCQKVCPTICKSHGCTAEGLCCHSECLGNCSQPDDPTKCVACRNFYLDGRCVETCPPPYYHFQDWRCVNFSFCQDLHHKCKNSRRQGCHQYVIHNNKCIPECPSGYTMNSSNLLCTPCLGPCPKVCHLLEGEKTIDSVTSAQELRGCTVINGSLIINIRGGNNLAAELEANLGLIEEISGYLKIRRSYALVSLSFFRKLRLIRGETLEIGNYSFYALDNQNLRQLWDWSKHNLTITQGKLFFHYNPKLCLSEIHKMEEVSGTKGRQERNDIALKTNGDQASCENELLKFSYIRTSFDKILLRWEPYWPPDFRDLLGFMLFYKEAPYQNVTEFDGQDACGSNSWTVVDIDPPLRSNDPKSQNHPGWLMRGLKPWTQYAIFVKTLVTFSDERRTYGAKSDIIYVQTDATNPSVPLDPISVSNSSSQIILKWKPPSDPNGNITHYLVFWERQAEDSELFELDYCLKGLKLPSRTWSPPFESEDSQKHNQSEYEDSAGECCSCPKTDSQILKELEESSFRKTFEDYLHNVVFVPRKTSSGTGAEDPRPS
Insulin receptor, sequence (P06213 763-1382 limits assumed): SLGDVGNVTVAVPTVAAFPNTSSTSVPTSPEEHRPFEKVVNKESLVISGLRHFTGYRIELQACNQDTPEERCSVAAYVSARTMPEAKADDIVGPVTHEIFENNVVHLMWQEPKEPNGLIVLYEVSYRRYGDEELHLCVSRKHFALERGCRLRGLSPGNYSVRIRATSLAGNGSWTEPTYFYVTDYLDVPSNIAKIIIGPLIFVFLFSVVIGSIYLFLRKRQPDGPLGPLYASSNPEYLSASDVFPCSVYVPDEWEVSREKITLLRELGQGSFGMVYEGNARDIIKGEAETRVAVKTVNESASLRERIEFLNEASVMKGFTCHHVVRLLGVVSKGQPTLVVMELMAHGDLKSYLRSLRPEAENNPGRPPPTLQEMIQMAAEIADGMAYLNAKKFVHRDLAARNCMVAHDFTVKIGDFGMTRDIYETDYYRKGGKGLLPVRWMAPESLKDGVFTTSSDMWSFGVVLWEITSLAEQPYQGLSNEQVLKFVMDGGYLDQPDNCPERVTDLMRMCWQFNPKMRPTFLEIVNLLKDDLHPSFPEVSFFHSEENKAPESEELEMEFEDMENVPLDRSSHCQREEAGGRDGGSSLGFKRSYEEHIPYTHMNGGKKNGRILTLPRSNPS
Mitogen-activated protein kinase 1, sequence (P28482 whole entry): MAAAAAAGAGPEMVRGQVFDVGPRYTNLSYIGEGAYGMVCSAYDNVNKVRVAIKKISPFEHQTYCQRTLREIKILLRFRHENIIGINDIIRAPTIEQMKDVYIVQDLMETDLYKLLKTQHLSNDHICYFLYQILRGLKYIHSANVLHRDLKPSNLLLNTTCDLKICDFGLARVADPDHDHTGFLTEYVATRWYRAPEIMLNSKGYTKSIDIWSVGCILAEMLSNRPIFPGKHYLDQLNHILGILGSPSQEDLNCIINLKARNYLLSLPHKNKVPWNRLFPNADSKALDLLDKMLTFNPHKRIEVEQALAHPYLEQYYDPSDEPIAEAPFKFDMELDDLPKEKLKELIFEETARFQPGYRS
Protein kinase C beta type, sequence (P05771 whole entry): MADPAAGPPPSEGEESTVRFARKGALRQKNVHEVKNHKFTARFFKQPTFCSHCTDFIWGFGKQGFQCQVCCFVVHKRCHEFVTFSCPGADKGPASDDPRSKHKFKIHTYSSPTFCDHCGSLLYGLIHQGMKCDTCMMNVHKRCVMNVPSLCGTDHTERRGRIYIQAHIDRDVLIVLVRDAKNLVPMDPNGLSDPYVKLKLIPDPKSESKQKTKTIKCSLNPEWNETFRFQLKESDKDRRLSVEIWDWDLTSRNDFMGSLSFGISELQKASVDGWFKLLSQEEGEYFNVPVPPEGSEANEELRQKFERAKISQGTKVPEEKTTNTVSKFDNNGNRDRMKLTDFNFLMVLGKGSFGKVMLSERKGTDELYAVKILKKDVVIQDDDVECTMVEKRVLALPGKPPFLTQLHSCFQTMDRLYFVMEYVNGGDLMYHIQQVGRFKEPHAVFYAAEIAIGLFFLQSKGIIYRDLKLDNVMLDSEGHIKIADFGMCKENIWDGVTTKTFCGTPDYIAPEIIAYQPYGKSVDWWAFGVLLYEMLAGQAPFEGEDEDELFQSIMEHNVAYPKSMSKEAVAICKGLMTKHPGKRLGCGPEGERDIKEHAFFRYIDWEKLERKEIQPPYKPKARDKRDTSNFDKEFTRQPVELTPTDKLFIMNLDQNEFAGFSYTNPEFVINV

IC50 [4]	IC50 [13]	IC50 [14]	Structure (SMILES)	also measured
> 10000 nM			OCCCNc1cncc(-c2cncc(Nc3cccc(Cl)c3)n2)c1	IC50 [1]: > 10000 nM; IC50 [2]: 6600 nM; IC50 [3]: 1680 nM; IC50 [5]: 3870 nM; IC50 [6]: > 10000 nM; IC50 [7]: 164 nM; IC50 [8]: > 10000 nM; IC50 [9]: > 10000 nM; IC50 [10]: > 10000 nM; IC50 [11]: > 10000 nM; IC50 ([12]; read-out: IC50): 478 nM
> 10000 nM	2400 nM	2380 nM	O=C(NCCCO)c1cncc(-c2cncc(Nc3cccc(Cl)c3)n2)c1	
> 10000 nM		> 10000 nM	O=C(COc1ccccc1)Nc1cncc(-c2cncc(Nc3cccc(Cl)c3)n2)c1	
> 10000 nM	1000 nM	1010 nM	OCCCNc1cncc(-c2cncc(Nc3ccccc3Cl)n2)c1	
10000 nM	263 nM	266 nM	Clc1cccc(Nc2cncc(-c3cncc(NCCCCc4ccncc4)c3)n2)c1	
> 10000 nM	275 nM	275 nM	OCCNc1cncc(-c2cncc(Nc3cccc(Cl)c3)n2)c1	
> 10000 nM	389 nM	391 nM	Clc1cccc(Nc2cncc(-c3cncc(NCC4CCOCC4)c3)n2)c1	
	75.9 nM	76 nM	Clc1cccc(Nc2cncc(-c3cncc(NCCCc4cccnc4)c3)n2)c1	IC50 [15]: > 10000 nM; IC50 [1]: > 10000 nM; IC50 [22]: 876 nM; IC50 [2]: 3380 nM; IC50 [3]: 1670 nM; IC50 [5]: 6150 nM; IC50 [6]: > 10000 nM; IC50 [7]: 86 nM; IC50 [19]: > 10000 nM; IC50 [8]: 3060 nM; IC50 [10]: 2960 nM; IC50 [11]: 5050 nM; IC50 [12]: 318 nM; IC50 [21]: > 10000 nM
> 10000 nM	1050 nM	1050 nM	OCCCNc1cncc(-c2cncc(NCc3ccccc3)n2)c1	
> 10000 nM	251 nM	251 nM	OCCCNc1cnc(F)c(-c2cncc(Nc3cccc(Cl)c3)n2)c1	
> 10000 nM		> 10000 nM	CN(C)c1ccc(C(=O)Nc2cncc(-c3cncc(Nc4cccc(Cl)c4)n3)c2)cc1	
> 10000 nM		> 10000 nM	OCCCNc1cnc(Cl)c(-c2cncc(Nc3cccc(Cl)c3)n2)c1	
> 10000 nM	191 nM	189 nM	Clc1ccc(Nc2cncc(-c3cncc(NCCCc4ccncc4)c3)n2)cc1Cl	
> 10000 nM	1350 nM	1360 nM	Nc1ncc(NCCCO)cc1-c1cncc(Nc2cccc(Cl)c2)n1	
> 10000 nM	123 nM	123 nM	CN1CCN(CCCNc2cncc(-c3cncc(Nc4cccc(Cl)c4)n3)c2)CC1	
> 10000 nM	170 nM	168 nM	OCCCNc1cncc(-c2cncc(Nc3cccc(F)c3)n2)c1	
> 10000 nM	1000 nM	1000 nM	Clc1ccc(Nc2cncc(-c3cncc(NCCCc4ccncc4)c3)n2)cc1	
5620 nM	234 nM	236 nM	Clc1cccc(Nc2cncc(-c3cncc(NCCCN4CCNCC4)c3)n2)c1	

IC50 [4]	IC50 [13]	IC50 [14]	Structure (SMILES)	also measured
> 10000 nM		> 10000 nM	Clc1cccc(Nc2cncc(-c3cncc(NCCOc4ccccc4)c3)n2)c1	
> 10000 nM	2290 nM	2280 nM	Clc1cccc(Nc2cncc(-c3cncc(NCCCc4ccccc4)c3)n2)c1	
> 10000 nM	302 nM	303 nM	COCC(=O)Nc1cncc(-c2cncc(Nc3cccc(Cl)c3)n2)c1	
> 10000 nM	182 nM	180 nM	Clc1cccc(Nc2cncc(-c3cncc(NCCCN4CCOCC4)c3)n2)c1	
5380 nM	398 nM	399 nM	Clc1cccc(Nc2cncc(-c3cncc(NCCCN4CCCCC4)c3)n2)c1	
> 10000 nM	1150 nM	1160 nM	Nc1cncc(-c2cncc(Nc3cccc(Cl)c3)n2)c1	
> 10000 nM		> 10000 nM	O=C(COCc1ccccc1)Nc1cncc(-c2cncc(Nc3cccc(Cl)c3)n2)c1	
> 10000 nM	741 nM	740 nM	COc1cccc(Nc2cncc(-c3cncc(NCCCO)c3)n2)c1	
> 10000 nM	617 nM	610 nM	O=C(CCCNc1cncc(-c2cncc(Nc3cccc(Cl)c3)n2)c1)N1CCCCC1	
> 10000 nM	589 nM	593 nM	COCCC(=O)Nc1cncc(-c2cncc(Nc3cccc(Cl)c3)n2)c1	
> 10000 nM	135 nM	135 nM	CN(C)CCCNc1cncc(-c2cncc(Nc3cccc(Cl)c3)n2)c1	
> 10000 nM		> 10000 nM	OCCCNc1cncc(-c2cncc(Oc3cccc(Cl)c3)n2)c1	
5220 nM	575 nM	568 nM	O=C(O)CCCNc1cncc(-c2cncc(Nc3cccc(Cl)c3)n2)c1	
3690 nM	4270 nM	4300 nM	CN(C)CCNC(=O)c1cncc(-c2cncc(Nc3cccc(Cl)c3)n2)c1	
> 10000 nM	75.9 nM	76 nM	Clc1cccc(Nc2cncc(-c3cncc(NCCCc4ccncc4)c3)n2)c1	
> 10000 nM	347 nM	346 nM	O=C(CO)Nc1cncc(-c2cncc(Nc3cccc(Cl)c3)n2)c1	
> 10000 nM	93.3 nM	94 nM	Clc1cccc(Nc2cncc(-c3cncc(NCCCn4cccn4)c3)n2)c1	IC50 [15]: 8100 nM; IC50 [1]: 5600 nM; IC50 [2]: 3610 nM; IC50 [3]: 1390 nM; IC50 [17]: > 10000 nM; IC50 [5]: 3000 nM; IC50 [6]: > 10000 nM; IC50 [7]: 120 nM; IC50 [19]: > 10000 nM; IC50 [8]: 3500 nM; IC50 [10]: 2840 nM; IC50 [11]: 5240 nM; IC50 [12]: 606 nM; IC50 [21]: > 10000 nM
> 10000 nM	67.6 nM	67 nM	Clc1cccc(Nc2cncc(-c3cncc(NCCCn4cncn4)c3)n2)c1	IC50 [15]: 7200 nM; IC50 [1]: 6500 nM; IC50 [2]: 6720 nM; IC50 [3]: 1070 nM; IC50 [5]: 2980 nM; IC50 [6]: > 10000 nM; IC50 [7]: 57 nM; IC50 [19]: > 10000 nM; IC50 [8]: 6060 nM; IC50 [10]: 5160 nM; IC50 [11]: > 10000 nM; IC50 [12]: 196 nM; IC50 [21]: > 10000 nM

Structure (SMILES)	IC50 [4]	IC50 [13]	IC50 [14]	also measured
OCCCCNc1cncc(-c2cncc(Nc3cccc(Cl)c3)n2)c1	> 10000 nM	63.1 nM	63 nM	IC50 [15]: > 10000 nM; IC50 [16]: > 10000 nM; IC50 [2]: 3610 nM; IC50 [3]: 1170 nM; IC50 [17]: > 10000 nM; IC50 [5]: 3230 nM; MDS [18]: 29.2; IC50 [6]: > 10000 nM; IC50 [7]: 63 nM; IC50 [19]: > 10000 nM; MDS [20]: 24; IC50 [8]: 5560 nM; IC50 [9]: > 10000 nM; IC50 [10]: 6080 nM; IC50 [11]: > 10000 nM; IC50 [12]: 4020 nM; IC50 [21]: > 10000 nM
CN(C)CCNc1cncc(-c2cncc(Nc3cccc(Cl)c3)n2)c1	> 10000 nM	105 nM	105 nM	IC50 [15]: > 10000 nM; IC50 [16]: > 10000 nM; IC50 [1]: > 10000 nM; IC50 [22]: > 10000 nM; IC50 [23]: > 10000 nM; IC50 [2]: 2910 nM; IC50 [3]: 877 nM; IC50 [17]: > 10000 nM; IC50 [5]: 2770 nM; MDS [18]: 28.9; IC50 [6]: > 10000 nM; IC50 [7]: 59 nM; IC50 [19]: > 10000 nM; MDS [20]: 22.4; IC50 [8]: > 10000 nM; IC50 [9]: 3960 nM; IC50 [10]: 3720 nM; IC50 [11]: 8580 nM; IC50 [12]: > 10000 nM; IC50 [21]: > 10000 nM
